Results reported in ChEMBL document CHEMBL4732230, “Design, synthesis, and biological evaluation of 4-benzoylamino-1H-pyrazole-3-carboxamide derivatives as potent CDK2 inhibitors” (Eur J Med Chem, 2021).
Each block holds one compound with its values, some of them ahead of it. Calls of active or inactive are those of the source. The calls are words filed in the database; no cut-off is given here.

Experiments:
[1] = biological target: Cyclin-dependent kinase 1/cyclin B1 (Homo sapiens, UniProt P06493); type: protein-complex assay
Sequence of Cyclin-dependent kinase 1/cyclin B1 (P06493 whole entry): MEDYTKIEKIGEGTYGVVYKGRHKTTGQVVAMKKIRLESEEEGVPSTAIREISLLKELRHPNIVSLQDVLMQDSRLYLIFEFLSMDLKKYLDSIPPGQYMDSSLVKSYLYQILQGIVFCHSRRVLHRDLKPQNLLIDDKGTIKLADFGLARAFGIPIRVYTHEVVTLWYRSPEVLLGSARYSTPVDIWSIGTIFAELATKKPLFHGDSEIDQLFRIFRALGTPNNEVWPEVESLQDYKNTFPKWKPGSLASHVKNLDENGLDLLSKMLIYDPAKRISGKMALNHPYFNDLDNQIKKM
Sequence of Cyclin-dependent kinase 1/cyclin B1 (P14635 whole entry, further chain): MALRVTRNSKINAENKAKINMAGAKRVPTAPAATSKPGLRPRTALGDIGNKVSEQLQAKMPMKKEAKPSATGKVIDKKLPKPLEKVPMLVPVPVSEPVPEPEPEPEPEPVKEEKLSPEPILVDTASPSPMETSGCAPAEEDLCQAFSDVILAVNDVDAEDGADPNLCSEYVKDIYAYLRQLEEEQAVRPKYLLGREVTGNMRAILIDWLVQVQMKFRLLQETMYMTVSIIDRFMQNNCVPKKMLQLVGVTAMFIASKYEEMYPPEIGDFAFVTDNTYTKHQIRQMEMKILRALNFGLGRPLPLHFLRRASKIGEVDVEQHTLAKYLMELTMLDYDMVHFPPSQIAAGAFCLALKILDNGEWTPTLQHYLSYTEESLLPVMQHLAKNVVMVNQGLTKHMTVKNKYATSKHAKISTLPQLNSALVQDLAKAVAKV

[2] = biological target: CDK2/Cyclin A2 (Homo sapiens, UniProt P24941); assay: Inhibition of CDK2/cyclin A2 (unknown origin) using FAM-labeled peptide and ATP as substrate preincubated for 10 mins followed by substrate addition by mobility shift assay; type: protein-complex assay
[3] = test system: A2058; assay: Antiproliferative activity against human A2058 cells assessed as reduction in cell viability measured after 96 hrs by Celltiter-Glo luminescent assay; type: functional, cell-based; settings: A2058, 96 h
How it was run: (§1)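 Cells in DMEM (A2058, MRC5) or RPMI 1640 (MV4-11), each with 10% fetal bovine serum and 1% penicillin/streptomycin. Cells were plated in 96-well plates and exposed to serially concentrated compound for 96 h, with DMSO as control. Viability was read by CellTiter-Glo luminescence and IC50 derived.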

[4] = biological target: CDK3/Cyclin E (Homo sapiens, UniProt Q00526); assay: Inhibition of CDK3/cyclin E1 (unknown origin) using FAM-labeled peptide and ATP as substrate preincubated for 10 mins followed by substrate addition by mobility shift assay; type: protein-complex assay
Sequence of CDK3/Cyclin E (P24864 whole entry): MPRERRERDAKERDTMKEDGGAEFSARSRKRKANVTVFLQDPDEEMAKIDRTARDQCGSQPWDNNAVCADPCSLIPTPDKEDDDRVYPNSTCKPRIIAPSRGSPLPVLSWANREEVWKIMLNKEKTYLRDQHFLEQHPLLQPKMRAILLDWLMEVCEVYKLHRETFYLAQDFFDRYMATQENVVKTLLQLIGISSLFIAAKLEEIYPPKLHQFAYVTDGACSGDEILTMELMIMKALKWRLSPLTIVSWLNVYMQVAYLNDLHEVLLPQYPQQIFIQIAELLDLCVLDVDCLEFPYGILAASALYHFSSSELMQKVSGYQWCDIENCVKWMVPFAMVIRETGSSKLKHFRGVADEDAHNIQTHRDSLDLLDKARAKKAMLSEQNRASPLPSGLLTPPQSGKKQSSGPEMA
Sequence of CDK3/Cyclin E (Q00526 whole entry): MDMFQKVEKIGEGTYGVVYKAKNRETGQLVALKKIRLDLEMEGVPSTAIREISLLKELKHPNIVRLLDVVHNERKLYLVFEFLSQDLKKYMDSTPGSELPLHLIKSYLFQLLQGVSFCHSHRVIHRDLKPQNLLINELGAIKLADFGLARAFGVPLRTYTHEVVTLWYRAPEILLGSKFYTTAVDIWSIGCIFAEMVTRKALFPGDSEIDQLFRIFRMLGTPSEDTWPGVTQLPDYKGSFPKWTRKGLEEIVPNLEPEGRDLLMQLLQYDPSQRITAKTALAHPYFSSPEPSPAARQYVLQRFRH
How it was run: (§2)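 Mobility shift assay in 50 mM HEPES pH 7.5 with 0.0015% Brij-35. Kinase was added to serially diluted compound in 10% DMSO and held 10 min at room temperature. FAM-labeled peptide and ATP were then added and the mixture incubated at 28 °C for the specified time. Reactions were stopped with EDTA-containing buffer.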

[5] = biological target: CDK4/Cyclin D3 (Homo sapiens, UniProt P11802); assay: Inhibition of CDK4/cyclin D3 (unknown origin) using FAM-labeled peptide and ATP as substrate preincubated for 10 mins followed by substrate addition by mobility shift assay; type: protein-complex assay
Sequence of CDK4/Cyclin D3 (P11802 whole entry): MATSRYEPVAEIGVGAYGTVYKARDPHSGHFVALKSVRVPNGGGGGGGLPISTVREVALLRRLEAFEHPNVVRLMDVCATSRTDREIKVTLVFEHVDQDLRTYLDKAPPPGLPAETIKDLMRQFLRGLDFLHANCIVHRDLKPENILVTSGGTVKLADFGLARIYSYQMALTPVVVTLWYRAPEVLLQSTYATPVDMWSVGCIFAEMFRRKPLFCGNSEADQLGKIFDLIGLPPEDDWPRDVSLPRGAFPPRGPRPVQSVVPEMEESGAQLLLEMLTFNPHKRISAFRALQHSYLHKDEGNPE
Sequence of CDK4/Cyclin D3 (P30281 whole entry, further chain): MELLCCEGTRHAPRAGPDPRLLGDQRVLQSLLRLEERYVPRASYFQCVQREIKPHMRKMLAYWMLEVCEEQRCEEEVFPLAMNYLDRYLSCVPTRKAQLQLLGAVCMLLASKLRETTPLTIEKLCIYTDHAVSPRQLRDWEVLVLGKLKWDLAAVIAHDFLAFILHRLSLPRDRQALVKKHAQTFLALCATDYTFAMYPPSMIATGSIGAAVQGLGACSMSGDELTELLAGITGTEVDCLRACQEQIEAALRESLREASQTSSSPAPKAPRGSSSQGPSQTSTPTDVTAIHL

[6] = biological target: CDK6/cyclin D3 (Homo sapiens, UniProt Q00534); assay: Inhibition of CDK6/cyclin D3 (unknown origin) using FAM-labeled peptide and ATP as substrate preincubated for 10 mins followed by substrate addition by mobility shift assay; type: protein-complex assay
Sequence of CDK6/cyclin D3 (P30281 whole entry): as the sequence (P30281 whole entry, further chain) above
Sequence of CDK6/cyclin D3 (Q00534 whole entry): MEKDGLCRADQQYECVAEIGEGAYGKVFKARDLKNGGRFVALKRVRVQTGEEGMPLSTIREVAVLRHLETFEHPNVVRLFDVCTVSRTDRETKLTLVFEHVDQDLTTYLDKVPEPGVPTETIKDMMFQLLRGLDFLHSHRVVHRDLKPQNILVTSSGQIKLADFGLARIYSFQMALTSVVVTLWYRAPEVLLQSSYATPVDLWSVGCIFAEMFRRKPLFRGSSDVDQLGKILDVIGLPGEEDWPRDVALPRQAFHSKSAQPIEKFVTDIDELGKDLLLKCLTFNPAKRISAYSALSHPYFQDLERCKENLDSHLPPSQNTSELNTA
How it was run: as §2

[7] = biological target: CDK7/Cyclin H/MNAT1 (Homo sapiens, UniProt P50613); assay: Inhibition of CDK7/cyclinH/MAT1 (unknown origin) using FAM-labeled peptide and ATP as substrate preincubated for 10 mins followed by substrate addition by mobility shift assay; type: protein-complex assay
Sequence of CDK7/Cyclin H/MNAT1 (P51946 whole entry): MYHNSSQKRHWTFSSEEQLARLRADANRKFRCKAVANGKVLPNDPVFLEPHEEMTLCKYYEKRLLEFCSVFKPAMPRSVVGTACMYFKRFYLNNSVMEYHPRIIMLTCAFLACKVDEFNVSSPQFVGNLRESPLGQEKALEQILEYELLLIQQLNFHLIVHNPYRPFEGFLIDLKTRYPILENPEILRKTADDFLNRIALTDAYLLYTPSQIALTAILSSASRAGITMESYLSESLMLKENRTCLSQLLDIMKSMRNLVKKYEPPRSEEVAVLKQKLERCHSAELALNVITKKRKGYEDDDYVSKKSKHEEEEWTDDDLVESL
Sequence of CDK7/Cyclin H/MNAT1 (P50613 whole entry): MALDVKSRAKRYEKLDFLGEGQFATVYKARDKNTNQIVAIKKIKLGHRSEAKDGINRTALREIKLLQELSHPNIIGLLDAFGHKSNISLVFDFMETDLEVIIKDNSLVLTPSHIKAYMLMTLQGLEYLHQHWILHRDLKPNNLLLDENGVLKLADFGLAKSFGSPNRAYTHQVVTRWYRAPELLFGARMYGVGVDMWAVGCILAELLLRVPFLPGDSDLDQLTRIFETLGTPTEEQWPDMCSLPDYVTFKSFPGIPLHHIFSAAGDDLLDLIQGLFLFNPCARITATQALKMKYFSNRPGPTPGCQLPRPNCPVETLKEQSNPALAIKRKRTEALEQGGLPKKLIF
Sequence of CDK7/Cyclin H/MNAT1 (P51948 whole entry, further chain): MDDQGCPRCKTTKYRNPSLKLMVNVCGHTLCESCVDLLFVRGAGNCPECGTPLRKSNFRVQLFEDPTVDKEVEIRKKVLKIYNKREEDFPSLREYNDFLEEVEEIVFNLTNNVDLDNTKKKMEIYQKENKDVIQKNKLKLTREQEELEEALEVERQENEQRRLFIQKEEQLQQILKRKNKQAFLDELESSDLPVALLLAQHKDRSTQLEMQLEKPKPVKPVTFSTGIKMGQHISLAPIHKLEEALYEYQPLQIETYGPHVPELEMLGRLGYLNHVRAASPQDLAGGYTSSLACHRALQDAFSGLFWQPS
How it was run: as §2

[8] = biological target: CDK9/cyclin T1 (Homo sapiens, UniProt P50750); assay: Inhibition of CDK9/cyclin T1 (unknown origin) using FAM-labeled peptide and ATP as substrate preincubated for 10 mins followed by substrate addition by mobility shift assay; type: protein-complex assay
Sequence of CDK9/cyclin T1 (O60563 whole entry): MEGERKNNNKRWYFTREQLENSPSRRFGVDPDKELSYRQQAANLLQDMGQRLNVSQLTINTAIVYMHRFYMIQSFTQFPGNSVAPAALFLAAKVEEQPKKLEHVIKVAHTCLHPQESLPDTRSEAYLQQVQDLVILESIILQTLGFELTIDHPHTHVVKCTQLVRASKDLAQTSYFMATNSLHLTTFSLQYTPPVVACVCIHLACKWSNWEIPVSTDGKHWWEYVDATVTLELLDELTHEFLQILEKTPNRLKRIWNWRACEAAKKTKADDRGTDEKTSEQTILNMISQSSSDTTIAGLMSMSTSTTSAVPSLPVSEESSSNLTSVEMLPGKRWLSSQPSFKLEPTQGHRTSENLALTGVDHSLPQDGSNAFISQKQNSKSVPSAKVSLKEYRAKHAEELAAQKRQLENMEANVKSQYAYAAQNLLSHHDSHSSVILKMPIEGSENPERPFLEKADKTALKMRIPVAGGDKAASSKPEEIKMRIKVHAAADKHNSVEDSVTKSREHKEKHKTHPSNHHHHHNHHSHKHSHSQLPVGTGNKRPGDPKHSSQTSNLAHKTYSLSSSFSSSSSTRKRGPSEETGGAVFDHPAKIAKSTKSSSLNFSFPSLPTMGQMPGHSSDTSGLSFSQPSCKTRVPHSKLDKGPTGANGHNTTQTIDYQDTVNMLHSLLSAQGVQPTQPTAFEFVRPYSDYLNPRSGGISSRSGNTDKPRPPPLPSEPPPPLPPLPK
Sequence of CDK9/cyclin T1 (P50750 whole entry): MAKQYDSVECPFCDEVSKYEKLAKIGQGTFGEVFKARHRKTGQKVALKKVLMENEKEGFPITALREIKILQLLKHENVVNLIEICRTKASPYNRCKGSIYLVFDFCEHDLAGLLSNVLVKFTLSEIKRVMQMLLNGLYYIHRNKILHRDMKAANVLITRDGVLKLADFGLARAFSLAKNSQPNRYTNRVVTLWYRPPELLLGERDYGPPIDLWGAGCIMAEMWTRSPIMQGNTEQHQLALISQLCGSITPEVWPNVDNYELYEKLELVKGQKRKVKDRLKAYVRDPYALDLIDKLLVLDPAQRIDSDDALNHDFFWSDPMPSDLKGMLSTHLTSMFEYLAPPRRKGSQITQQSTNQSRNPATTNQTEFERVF

[9] = biological target: CDK12/Cyclin K (Homo sapiens, UniProt Q9NYV4); assay: Inhibition of CDK12/cyclin K (unknown origin) using FAM-labeled peptide and ATP as substrate preincubated for 10 mins followed by substrate addition by mobility shift assay; type: protein-complex assay
How it was run: as §2

[10] = test system: MV4-11; assay: Antiproliferative activity against human MV4-11 cells assessed as reduction in cell viability measured after 96 hrs by Celltiter-Glo luminescent assay; type: functional, cell-based; settings: MV4-11, 96 h
How it was run: as §1

[11] = test system: MRC5; assay: Cytotoxicity against human MRC5 cells assessed as reduction in cell viability measured after 96 hrs by Celltiter-Glo luminescent assay; type: cell-based; settings: MRC5, 96 h
How it was run: as §1

[12] = Cytotoxicity against human LX2 cells assessed as inhibition of cell growth at 100 uM measured after 96 hrs by Celltiter-Glo luminescent assay; type: cell-based
How it was run: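 LX2 cells grown in DMEM with 10% fetal bovine serum and 1% penicillin/streptomycin, plated in 96-well plates. They were treated with compound at […] or DMSO control for 96 h. Viability was read by CellTiter-Glo luminescence and expressed as percent inhibition.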

[13] = biological target: Cyclin-dependent kinase 2 (Homo sapiens) (UniProt P24941); assay: Inhibition of CDK2 in human MV4-11 cells assessed as reduction in Rb phosphorylation at Ser807/811 after 24 to 48 hrs by immunoblot analysis; type: cell-based; settings: dose 0.375-6 µM, time lower […], time upper 48.0 hrs
How it was run: (§3)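 MV4-11 cells treated with compound for 24 h or 48 h. Lysates were separated on 8% or 10% SDS-PAGE and transferred to nitrocellulose. Membranes were immunoblotted for phospho-Rb Ser780, phospho-Rb Ser807/811 and total Rb, with β-actin as loading control. Detection used HRP secondary at 1:10,000 and ECL.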

[14] = biological target: Cyclin-dependent kinase 2 (Homo sapiens) (UniProt P24941); assay: Inhibition of CDK2 in human MV4-11 cells assessed as reduction in Rb phosphorylation at Ser807/811 at 0.375 to 6 uM by immunoblot analysis; type: cell-based; settings: dose 0.375-6 µM, time lower […], time upper 48.0 hrs, TDE = time-dependent effect
How it was run: as §3

[15] = biological target: Cyclin-dependent kinase 2 (Homo sapiens) (UniProt P24941); assay: Inhibition of CDK2 in human MV4-11 cells assessed as reduction in Rb phosphorylation at Ser780 after 24 to 48 hrs by immunoblot analysis; type: cell-based; settings: dose 0.375-6 µM, time lower […], time upper 48.0 hrs
How it was run: as §3

[16] = biological target: Cyclin-dependent kinase 2 (Homo sapiens) (UniProt P24941); assay: Inhibition of CDK2 in human MV4-11 cells assessed as reduction in Rb phosphorylation at Ser780 at 0.375 to 6 uM by immunoblot analysis; type: cell-based; settings: dose 0.375-6 µM, time lower […], time upper 48.0 hrs, TDE = time-dependent effect
How it was run: as §3

[17] = biological target: Cyclin-dependent kinase 2 (Homo sapiens) (UniProt P24941); assay: Inhibition of CDK2 in human MV4-11 cells assessed as downregulation of Mcl-1 expression at 0.1875 to 3 uM after 24 hrs by immunoblot analysis; type: cell-based; settings: dose 0.1875-3 µM
How it was run: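 MV4-11 cells exposed to compound for 24 h. Lysates were resolved by 8% or 10% SDS-PAGE and blotted to nitrocellulose. Blots were probed with anti-Mcl-1 overnight at 4 °C, then HRP secondary at 1:10,000. Bands were developed by ECL, with GAPDH as loading control.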

[18] = biological target: Cyclin-dependent kinase 2 (Homo sapiens) (UniProt P24941); assay: Inhibition of CDK2 in human A2058 cells assessed as downregulation of Mcl-1 expression at 0.1875 to 1.5 uM after 24 hrs by immunoblot analysis; type: cell-based; settings: dose 0.1875-1.5 µM
[19] = test system: A2058; assay: Induction of cell cycle arrest in human A2058 cells assessed as accumulation at G1 phase at 0.2 uM after 24 hrs by propidium iodide/RNase staining based flow cytometric analysis (reference value: 48.05 %); type: functional
[20] = test system: A2058; assay: Induction of cell cycle arrest in human A2058 cells assessed as accumulation at G2 phase at 0.2 uM after 24 hrs by propidium iodide/RNase staining based flow cytometric analysis (reference value: 21.19 %); type: functional
[21] = test system: A2058; assay: Induction of cell cycle arrest in human A2058 cells assessed as accumulation at S phase at 0.2 uM after 24 hrs by propidium iodide/RNase staining based flow cytometric analysis (reference value: 30.76 %); type: functional
[22] = test system: A2058; assay: Induction of cell cycle arrest in human A2058 cells assessed as accumulation at G1 phase at 0.4 uM after 24 hrs by propidium iodide/RNase staining based flow cytometric analysis (reference value: 48.05 %); type: functional
[23] = test system: A2058; assay: Induction of cell cycle arrest in human A2058 cells assessed as accumulation at G2 phase at 0.4 uM after 24 hrs by propidium iodide/RNase staining based flow cytometric analysis (reference value: 21.19 %); type: functional
[24] = test system: A2058; assay: Induction of cell cycle arrest in human A2058 cells assessed as accumulation at S phase at 0.4 uM after 24 hrs by propidium iodide/RNase staining based flow cytometric analysis (reference value: 30.76 %); type: functional
[25] = test system: A2058; assay: Induction of apoptosis in human A2058 cells assessed as viable cells at 1 uM measured after 48 hrs by Annexin V-FITC/propidium iodide staining based flow cytometry (reference value: 94.6 %); type: functional; settings: read-out: Activity
[26] = test system: A2058; assay: Induction of apoptosis in human A2058 cells assessed as early apoptotic cells at 1 uM measured after 48 hrs by Annexin V-FITC/propidium iodide staining based flow cytometry (reference value: 3.13 %); type: functional
[27] = test system: A2058; assay: Induction of apoptosis in human A2058 cells assessed as late apoptotic cells at 1 uM measured after 48 hrs by Annexin V-FITC/propidium iodide staining based flow cytometry (reference value: 1.85 %); type: functional
[28] = test system: A2058; assay: Induction of apoptosis in human A2058 cells assessed as necrotic cells at 1 uM measured after 48 hrs by Annexin V-FITC/propidium iodide staining based flow cytometry (reference value: 0.37 %); type: functional
[29] = test system: A2058; assay: Induction of apoptosis in human A2058 cells assessed as viable cells at 0.4 uM measured after 48 hrs by Annexin V-FITC/propidium iodide staining based flow cytometry (reference value: 94.6 %); type: functional; settings: read-out: Activity
[30] = test system: A2058; assay: Induction of apoptosis in human A2058 cells assessed as early apoptotic cells at 0.4 uM measured after 48 hrs by Annexin V-FITC/propidium iodide staining based flow cytometry (reference value: 3.13 %); type: functional
[31] = test system: A2058; assay: Induction of apoptosis in human A2058 cells assessed as late apoptotic cells at 0.4 uM measured after 48 hrs by Annexin V-FITC/propidium iodide staining based flow cytometry (reference value: 1.85 %); type: functional
[32] = test system: A2058; assay: Induction of apoptosis in human A2058 cells assessed as necrotic cells at 0.4 uM measured after 48 hrs by Annexin V-FITC/propidium iodide staining based flow cytometry (reference value: 0.37 %); type: functional
[33] = test system: A2058; assay: Induction of apoptosis in human A2058 cells assessed as viable cells at 0.2 uM measured after 48 hrs by Annexin V-FITC/propidium iodide staining based flow cytometry (reference value: 94.6 %); type: functional; settings: read-out: Activity
[34] = test system: A2058; assay: Induction of apoptosis in human A2058 cells assessed as early apoptotic cells at 0.2 uM measured after 48 hrs by Annexin V-FITC/propidium iodide staining based flow cytometry (reference value: 3.13 %); type: functional
[35] = test system: A2058; assay: Induction of apoptosis in human A2058 cells assessed as late apoptotic cells at 0.2 uM measured after 48 hrs by Annexin V-FITC/propidium iodide staining based flow cytometry (reference value: 1.85 %); type: functional
[36] = test system: A2058; assay: Induction of apoptosis in human A2058 cells assessed as necrotic cells at 0.2 uM measured after 48 hrs by Annexin V-FITC/propidium iodide staining based flow cytometry (reference value: 0.37 %); type: functional
[37] = test system: A2058; assay: Induction of apoptosis in human A2058 cells assessed as upregulation of cleaved caspase-3 level after 24 hrs by immunoblot analysis; type: functional, cell-based; settings: dose 0.1875-1.5 µM
How it was run: (§4)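 A2058 cells treated with compound for 24 h and lysed. Lysates were run on 8% or 10% SDS-PAGE and transferred to nitrocellulose, then blocked in 5% milk/TBST for 60 min. Blots were probed overnight at 4 °C for cleaved caspase-3 or cleaved PARP, then with HRP secondary at 1:10,000 for 1 h. Detection was by ECL, with tubulin as loading control.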

[38] = test system: A2058; assay: Induction of apoptosis in human A2058 cells assessed as upregulation of cleaved PARP level after 24 hrs by immunoblot analysis; type: functional, cell-based; settings: dose 0.1875-1.5 µM
How it was run: as §4

IC50 [1]: 69 nM
IC50 [2]: 8 nM
SMILES: NC(=O)c1cccc(-c2ccc(F)c(C(=O)Nc3c[nH]nc3C(=O)Nc3ccc(F)cc3)c2F)c1
IC50 [3]: 1990 nM

IC50 [1]: 1020 nM
IC50 [2]: 58 nM
IC50 [4]: 113 nM
IC50 [5]: 3480 nM
IC50 [6]: > 18000 nM
IC50 [7]: > 18000 nM
IC50 [8]: 1120 nM
IC50 [9]: > 18000 nM
IC50 [10]: 252 nM
inhibition [13]: Dose-dependent effect
inhibition [14]: Tde
inhibition [15]: Dose-dependent effect
inhibition [16]: Tde
inhibition [17]: Active
inhibition [18]: Active
SMILES: NC(=O)c1ccc(-c2ccc(F)c(C(=O)Nc3c[nH]nc3C(=O)Nc3ccc(F)cc3)c2F)cn1
IC50 [3]: 295 nM
IC50 [11]: 54800 nM
inhibition at 96 h, 100 µM [12]: 32.5%
Activity [19]: 36.89%
Activity [20]: 21.76%
Activity [21]: 41.35%
Activity [22]: 48.05%
Activity [23]: 41.44%
Activity [24]: 39.82%
viability at 1 µM [25]: 23.7%
Activity [26]: 40%
Activity [27]: 28.6%
Activity [28]: 7.66%
viability at 0.4 µM [29]: 55.1%
Activity [30]: 21.7%
Activity [31]: 14.6%
Activity [32]: 8.32%
viability at 0.2 µM [33]: 87.3%
Activity [34]: 4.52%
Activity [35]: 4.75%
Activity [36]: 3.41%
Activity [37]: Dose-dependent effect
Activity [38]: Dose-dependent effect

IC50 [1]: 350 nM
IC50 [2]: 67 nM
SMILES: CN1CCN(CCNC(=O)c2cccc(-c3ccc(F)c(C(=O)Nc4c[nH]nc4C(=O)Nc4ccc(F)cc4)c3F)c2)CC1

IC50 [1]: 1300 nM
IC50 [2]: 169 nM
SMILES: O=C(NCCCN1CCOCC1)c1ccc(F)c(-c2ccc(F)c(C(=O)Nc3c[nH]nc3C(=O)Nc3ccc(F)cc3)c2F)c1
IC50 [3]: 943 nM

IC50 [1]: 496 nM
IC50 [2]: 210 nM
SMILES: COC(=O)c1cccc(-c2ccc(F)c(C(=O)Nc3c[nH]nc3C(=O)Nc3ccc(F)cc3)c2F)c1
